In ChEMBL document CHEMBL1153229, “The first synthetic agonists of FFA2: Discovery and SAR of phenylacetamides as allosteric modulators” (Bioorg Med Chem Lett, 2010):
The source made the active and inactive calls. The rule behind the calls is not given here.

Columns and labels:
[1] = target: Growth hormone secretagogue receptor type 1 (Homo sapiens) (UniProt Q92847); experiment: Agonist activity at GHSR up to 30 uM; assay type: functional
[2] = AUC in mouse at 5 mg/kg, po; assay type: ADME, organism-based; design: dose 5 mg/kg, route oral; details: plasma
[3] = target: Hydroxycarboxylic acid receptor 2 (Homo sapiens) (UniProt Q8TDS4); experiment: Agonist activity at GPR109A up to 30 uM; assay type: functional
Chain of Hydroxycarboxylic acid receptor 2 (Homo sapiens) (Q8TDS4 whole entry): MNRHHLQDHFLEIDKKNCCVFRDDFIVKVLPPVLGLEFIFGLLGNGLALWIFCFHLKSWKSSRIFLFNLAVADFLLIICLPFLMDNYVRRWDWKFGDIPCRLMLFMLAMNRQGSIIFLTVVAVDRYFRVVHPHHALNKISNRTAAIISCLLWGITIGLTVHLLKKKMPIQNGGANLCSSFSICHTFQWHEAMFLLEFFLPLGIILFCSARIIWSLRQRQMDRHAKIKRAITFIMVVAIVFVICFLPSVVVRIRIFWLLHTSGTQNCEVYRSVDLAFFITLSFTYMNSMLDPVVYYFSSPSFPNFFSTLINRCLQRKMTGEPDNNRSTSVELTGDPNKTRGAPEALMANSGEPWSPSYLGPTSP

Mus musculus [4] = experiment: Reduction in plasma free fatty acid level in overnight fasted wild type C57BL/6 mouse at 20 mg/kg, ip after 15 mins; assay type: functional, organism-based; design: dose 20 mg/kg
Procedure, shortened: (§1)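 Male-unspecified C57BL6 mice, wild type or FFA2 knockout, fasted overnight. Given compound or vehicle (10% dimethyl acetamide, 10% ethanol, 30% propylene glycol, 50% saline) ip at 10 ml/kg. Tail blood sampled before and 15 minutes after injection. Plasma FFA measured by enzymatic kit. Ten animals per group; t test.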

[5] = target: C-C chemokine receptor type 2 (Homo sapiens) (UniProt P41597); experiment: Agonist activity at CCR2 up to 30 uM; assay type: functional
Chain of C-C chemokine receptor type 2 (Homo sapiens) (P41597 whole entry, looked up): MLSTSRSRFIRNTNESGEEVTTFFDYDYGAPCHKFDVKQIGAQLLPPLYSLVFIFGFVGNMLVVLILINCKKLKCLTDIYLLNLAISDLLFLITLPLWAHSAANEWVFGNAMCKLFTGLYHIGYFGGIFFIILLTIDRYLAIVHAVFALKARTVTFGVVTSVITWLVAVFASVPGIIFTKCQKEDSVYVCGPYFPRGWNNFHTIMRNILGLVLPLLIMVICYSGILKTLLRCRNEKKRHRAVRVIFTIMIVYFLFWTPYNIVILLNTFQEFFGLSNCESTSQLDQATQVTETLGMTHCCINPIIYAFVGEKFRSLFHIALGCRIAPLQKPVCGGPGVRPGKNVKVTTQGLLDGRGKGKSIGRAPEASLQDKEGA

[6] = target: T1, C-X-C chemokine receptor type 3 (Homo sapiens) (UniProt P49682); experiment: Agonist activity at CXCR3 up to 30 uM; assay type: functional
T1 sequence (whole entry): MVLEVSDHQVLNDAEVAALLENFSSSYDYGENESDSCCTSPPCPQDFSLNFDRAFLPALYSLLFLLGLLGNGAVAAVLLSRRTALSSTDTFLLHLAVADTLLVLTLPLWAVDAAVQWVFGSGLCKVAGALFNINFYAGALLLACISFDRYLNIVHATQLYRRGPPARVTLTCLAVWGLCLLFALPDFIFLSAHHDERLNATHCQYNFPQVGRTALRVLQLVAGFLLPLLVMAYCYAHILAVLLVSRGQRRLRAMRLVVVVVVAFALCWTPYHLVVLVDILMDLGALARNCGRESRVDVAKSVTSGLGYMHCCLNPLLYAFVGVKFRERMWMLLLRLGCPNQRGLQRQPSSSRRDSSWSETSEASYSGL

3T3-L1 = experiment: Inhibition of lipolysis in mouse 3T3L1 cells; assay type: functional, cell-based
Procedure, shortened: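 Lipolysis measured in 3T3L1 adipocytes across a concentration range of test compound. Sensitivity to pertussis toxin treatment also examined. Means of three experiments.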

[7] = target: C-X-C chemokine receptor type 4 (Homo sapiens) (UniProt P61073); experiment: Agonist activity at CXCR4 up to 30 uM; assay type: functional
Chain of C-X-C chemokine receptor type 4 (Homo sapiens) (P61073 whole entry): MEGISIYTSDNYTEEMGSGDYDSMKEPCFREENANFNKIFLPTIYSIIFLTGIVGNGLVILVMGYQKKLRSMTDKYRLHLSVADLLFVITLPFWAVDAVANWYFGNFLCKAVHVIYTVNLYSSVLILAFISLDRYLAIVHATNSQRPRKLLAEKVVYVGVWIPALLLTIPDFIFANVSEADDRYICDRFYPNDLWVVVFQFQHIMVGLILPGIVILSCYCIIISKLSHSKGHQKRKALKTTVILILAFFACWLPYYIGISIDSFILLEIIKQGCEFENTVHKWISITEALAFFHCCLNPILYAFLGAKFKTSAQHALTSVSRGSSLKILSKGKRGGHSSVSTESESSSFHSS

[8] = Tmax in mouse at 5 mg/kg, po; assay type: ADME, organism-based; design: dose 5 mg/kg, route oral; details: in vivo
[9] = target: T2, Free fatty acid receptor 2 (Homo sapiens, UniProt O15552); experiment: Agonist activity at human FFA2 receptor expressed in CHO cells assessed as inhibition of forskolin-induced cAMP production; assay type: functional, cell-based
T2 sequence (O15552 whole entry): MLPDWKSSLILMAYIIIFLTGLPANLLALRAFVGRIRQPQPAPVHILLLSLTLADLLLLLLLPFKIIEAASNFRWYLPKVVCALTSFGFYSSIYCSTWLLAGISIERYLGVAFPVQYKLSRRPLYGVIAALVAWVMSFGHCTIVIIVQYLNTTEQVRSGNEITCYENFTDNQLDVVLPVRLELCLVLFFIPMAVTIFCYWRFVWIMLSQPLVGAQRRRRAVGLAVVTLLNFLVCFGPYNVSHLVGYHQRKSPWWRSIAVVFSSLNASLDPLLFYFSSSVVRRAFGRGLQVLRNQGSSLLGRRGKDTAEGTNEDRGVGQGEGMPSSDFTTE
Procedure, shortened: (§2)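 Suspended cells, 10,000 per well, in Hank's balanced salt solution with 25 mM HEPES and 0.01% (w/v) BSA. Stimulated with forskolin (5 μM final) plus serially diluted test ligands, room temperature for 30 min. Antibody and lysis reagents then added, followed by overnight dark incubation with detection solution. Luminescence read (RLU). Efficacy expressed relative to acetate. Means of four experiments.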

Rattus norvegicus = experiment: Clearance in Sprague-Dawley rat at 0.5 mg/kg, iv; assay type: ADME, organism-based; design: dose 0.5 mg/kg, route intravenous; details: in vivo
Procedure, shortened: (§3)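 Male Sprague-Dawley rats dosed 0.5 mg/kg iv.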

Mus musculus [10] = experiment: Reduction in plasma free fatty acid level in overnight fasted FFA2 knockout C57BL/6 mouse at 20 mg/kg, ip after 15 mins; assay type: functional, organism-based; design: dose 20 mg/kg; procedure, shortened: as §1
[11] = Mean residence time in Sprague-Dawley rat at 0.5 mg/kg, iv; assay type: ADME, organism-based; design: dose 0.5 mg/kg, route intravenous; details: in vivo; procedure, shortened: as §3
[12] = target: T3, C-C chemokine receptor type 7 (Homo sapiens) (UniProt P32248); experiment: Agonist activity at CCR7 up to 30 uM; assay type: functional
T3 sequence (whole entry): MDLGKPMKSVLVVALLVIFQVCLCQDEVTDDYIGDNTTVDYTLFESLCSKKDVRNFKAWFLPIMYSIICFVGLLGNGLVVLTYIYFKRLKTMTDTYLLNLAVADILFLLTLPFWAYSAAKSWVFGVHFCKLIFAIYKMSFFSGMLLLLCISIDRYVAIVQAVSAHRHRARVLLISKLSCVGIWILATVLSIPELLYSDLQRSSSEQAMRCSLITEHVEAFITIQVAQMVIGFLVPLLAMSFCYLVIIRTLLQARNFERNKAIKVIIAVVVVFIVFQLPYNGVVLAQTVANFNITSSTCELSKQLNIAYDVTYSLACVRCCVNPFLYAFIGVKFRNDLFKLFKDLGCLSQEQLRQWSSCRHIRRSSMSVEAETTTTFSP

[13] = Mean residence time in mouse at 5 mg/kg, po; assay type: ADME, organism-based; design: dose 5 mg/kg, route oral; details: in vivo
Mus musculus [14] = experiment: Reduction in plasma free fatty acid level in overnight fasted wild type C57BL/6 mouse at 3 mg/kg, ip after 15 mins; assay type: functional, organism-based; design: dose 3 mg/kg; procedure, shortened: as §1
[15] = target: T4, Free fatty acid receptor 2 (Homo sapiens) (UniProt O15552); experiment: Agonist activity at human FFA2 receptor expressed in CHO cells assessed as inhibition of forskolin-induced cAMP production relative to acetate; assay type: functional, cell-based; procedure, shortened: as §2
T4 sequence (whole entry): T2 sequence (O15552 whole entry)

Mus musculus [16] = experiment: Reduction in plasma free fatty acid level in overnight fasted FFA2 knockout C57BL/6 mouse at 3 mg/kg, ip after 15 mins; assay type: functional, organism-based; design: dose 3 mg/kg; procedure, shortened: as §1
[17] = Cmax in mouse at 5 mg/kg, po; assay type: ADME, organism-based; design: dose 5 mg/kg, route oral; details: in vivo
[18] = target: T5, Endothelin receptor type B (Homo sapiens) (UniProt P24530); experiment: Agonist activity at ETBR up to 30 uM; assay type: functional
T5 sequence (whole entry): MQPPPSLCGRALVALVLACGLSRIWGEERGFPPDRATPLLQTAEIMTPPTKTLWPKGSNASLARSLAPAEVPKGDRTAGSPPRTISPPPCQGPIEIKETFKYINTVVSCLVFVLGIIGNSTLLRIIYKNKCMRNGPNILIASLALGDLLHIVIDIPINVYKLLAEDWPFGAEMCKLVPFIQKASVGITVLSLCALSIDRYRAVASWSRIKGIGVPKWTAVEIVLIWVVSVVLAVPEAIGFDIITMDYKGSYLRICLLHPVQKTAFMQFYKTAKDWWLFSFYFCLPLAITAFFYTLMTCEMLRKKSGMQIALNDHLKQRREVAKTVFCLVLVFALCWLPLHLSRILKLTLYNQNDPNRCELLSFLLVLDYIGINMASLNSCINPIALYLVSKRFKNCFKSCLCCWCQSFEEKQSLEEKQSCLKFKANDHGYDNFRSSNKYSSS

Chain of Growth hormone secretagogue receptor type 1 (Homo sapiens) (Q92847 whole entry): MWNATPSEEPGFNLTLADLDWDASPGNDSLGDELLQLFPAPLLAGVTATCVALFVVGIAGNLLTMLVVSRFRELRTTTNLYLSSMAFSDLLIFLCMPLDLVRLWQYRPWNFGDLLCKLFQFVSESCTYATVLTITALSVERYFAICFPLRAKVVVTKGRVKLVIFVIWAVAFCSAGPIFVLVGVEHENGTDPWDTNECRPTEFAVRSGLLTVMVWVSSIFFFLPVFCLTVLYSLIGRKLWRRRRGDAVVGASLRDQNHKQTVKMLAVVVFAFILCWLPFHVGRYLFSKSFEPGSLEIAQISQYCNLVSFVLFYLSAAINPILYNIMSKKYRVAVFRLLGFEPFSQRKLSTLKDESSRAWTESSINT

- Activity [1]: inactive
- AUC [2]: 62000 ng·h/mL
- Activity [3]: inactive
- Activity [5]: inactive
- Activity [6]: inactive
- Activity [7]: inactive
- Tmax [8]: 19.8 min
- IC50 [9]: 500 nM
- CL (Rattus norvegicus): 43.3 mL/min/kg
- MRT [11]: 228 min
- Activity [12]: inactive
- MRT [13]: 55.8 min
- Efficacy [15]: 103%
- Cmax [17]: 83 ng/mL
- Activity [18]: inactive
SMILES: CC(C)[C@H](C(=O)Nc1ncc(F)s1)c1ccc(Cl)cc1
- Activity (Mus musculus [4]): Active
- inhibition (3T3-L1): Dose-dependent effect
- Activity (Mus musculus [10]): Active
- Activity (Mus musculus [14]): Active
- Activity (Mus musculus [16]): inactive
